# Tests used:
# [1] = test system: PBP2a (pbp2a antisense, MRSA COL); assay: Antisense sensitization, pbp2a antisense in MRSA COL; format: cell-based, S. aureus; conditions: xylose induction
# [2] = test system: PBP1 (pbpA antisense, MRSA COL); assay: Antisense sensitization, pbpA antisense in MRSA COL; format: cell-based, S. aureus; conditions: xylose induction
# E. faecium = assay: MIC, ESKAPE panel; format: cell-based, Enterococcus faecium
# S. aureus ATCC 29213 = assay: MIC, in vitro antibacterial activity; format: cell-based, Staphylococcus aureus
# [3] = test system: Gram-negative bacteria of our panel; assay: Antibacterial activity, E. coli and ESKAPE panel; format: cell-based; conditions: Gram-negative bacteria of the E. coli/ESKAPE panel
# PBP2a allosteric site = PBP2a allosteric site (Staphylococcus aureus, UniProt P07944); assay: Intrinsic fluorescence quenching of oxacillin-acylated PBP2a; format: binding, S. aureus
# How it was run: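 PBP2a intrinsic fluorescence was excited at 280 nm and emission spectra were scanned while test compound was titrated to the final concentrations shown. Kd came from nonlinear regression of the change in maximum fluorescence intensity, averaged over three experiments.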
# S. aureus NRS100 = assay: MIC, in vitro antibacterial activity; format: cell-based; conditions: Staphylococcus aureus, MRSA|NRS100
# HepG2 cells = assay: XTT cell proliferation assay; format: cell-based; conditions: Homo sapiens, HepG2, read-out: IC50, XTT cell proliferation assay
# S. aureus VRS2 = assay: MIC, in vitro antibacterial activity; format: cell-based; conditions: Staphylococcus aureus, MRSA
# [4] = Glutathione adduct formation; format: in vitro ADME
# [5] = Pharmacokinetics after single iv or po dose; format: in vivo, mice
# [6] = test system: E. coli S30 extract translation; format: biochemical; conditions: β-galactosidase assay system
# PBP2a = PBP2a (Staphylococcus aureus, UniProt P07944); assay: Bocillin FL competition assay, purified recombinant PBP2a; format: binding, S. aureus
# How it was run: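 Recombinant purified PBP2a (1 μM) was labeled with fluorescent Bocillin FL (20 μM) in the presence of increasing amounts of test compound (μg/mL). Competition was read as loss of fluorescence labeling of the active site, and an apparent IC50 was derived.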
# [7] = Hemolysis of red blood cells; format: cell-based
# [8] = Metabolic stability in rat S9; format: in vitro ADME; conditions: liver S9
# S. aureus NRS119 = assay: MIC, in vitro antibacterial activity; format: cell-based; conditions: Staphylococcus aureus, MRSA|NRS119
# [9] = test system: S. aureus ATCC 29213 cell-wall biosynthesis; assay: Macromolecular synthesis assay, cell wall; format: cell-based, Staphylococcus aureus; conditions: 2 at 0.5 MIC
# How it was run: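 Logarithmic-phase S. aureus ATCC 29213 was treated with test compound at 1/2 MIC. Peptidoglycan synthesis was followed as D-[2,3-3H]-alanine incorporation into cell wall, with fosfomycin (16 μg/mL) as control. Maximum inhibition was taken at 120 min.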
# S. aureus NRS120 = assay: MIC, in vitro antibacterial activity; format: cell-based; conditions: Staphylococcus aureus, MRSA|NRS120
# [10] = Stability in mouse plasma; format: in vitro ADME
# S. aureus NRS123 = assay: MIC, in vitro antibacterial activity; format: cell-based; conditions: Staphylococcus aureus, MRSA|NRS123
# S. aureus NRS128 = assay: MIC, in vitro antibacterial activity; format: cell-based; conditions: Staphylococcus aureus, MSSA|NRS128
# [11] = test system: S. epidermidis ATCC 35547; assay: MIC, in vitro antibacterial activity; format: cell-based; conditions: Staphylococcus epidermidis, ATCC35547
# S. aureus VRS1 = assay: MIC, in vitro antibacterial activity; format: cell-based; conditions: Staphylococcus aureus, MRSA
# Water solubility = format: physicochemical
# How it was run: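 Test compound tested as its sodium salt, dissolved in water.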
# [12] = test system: S. aureus ATCC 29213 RNA synthesis; assay: Macromolecular synthesis assay, RNA; format: cell-based, Staphylococcus aureus; conditions: 0.5 MIC
# How it was run: (§1)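 Logarithmic-phase S. aureus ATCC 29213 was exposed to test compound at 1/2 MIC, and incorporation of radiolabeled precursors was monitored: [methyl-3H]-thymidine (DNA), [5,6-3H]-uridine (RNA) and L-[4,5-3H]-leucine (protein). Controls were ciprofloxacin 0.5 μg/mL (DNA), rifampicin 8 ng/mL (RNA) and tetracycline 31 ng/mL (protein). Maximum inhibition was taken at 80 min for DNA and at 120 min for RNA and protein.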
# [13] = Metabolic stability in human S9; format: in vitro ADME; conditions: liver S9
# [14] = test system: S. aureus ATCC 29213 DNA synthesis; assay: Macromolecular synthesis assay, DNA; format: cell-based, Staphylococcus aureus; conditions: 0.5 MIC
# How it was run: as §1
# T7 transcription = assay: In vitro transcription assay, T7 transcription kit; format: biochemical
# S. aureus NRS70 = assay: MIC, in vitro antibacterial activity; format: cell-based; conditions: Staphylococcus aureus, MRSA|NRS70
# [15] = test system: S. aureus ATCC 29213 protein synthesis; assay: Macromolecular synthesis assay, protein; format: cell-based, Staphylococcus aureus; conditions: 0.5 MIC
# How it was run: as §1
# [16] = Staphylococcus aureus, ATCC29213|MSSA
# [17] = experiment with meropenem control
# Chain of PBP2a (P07944 whole entry): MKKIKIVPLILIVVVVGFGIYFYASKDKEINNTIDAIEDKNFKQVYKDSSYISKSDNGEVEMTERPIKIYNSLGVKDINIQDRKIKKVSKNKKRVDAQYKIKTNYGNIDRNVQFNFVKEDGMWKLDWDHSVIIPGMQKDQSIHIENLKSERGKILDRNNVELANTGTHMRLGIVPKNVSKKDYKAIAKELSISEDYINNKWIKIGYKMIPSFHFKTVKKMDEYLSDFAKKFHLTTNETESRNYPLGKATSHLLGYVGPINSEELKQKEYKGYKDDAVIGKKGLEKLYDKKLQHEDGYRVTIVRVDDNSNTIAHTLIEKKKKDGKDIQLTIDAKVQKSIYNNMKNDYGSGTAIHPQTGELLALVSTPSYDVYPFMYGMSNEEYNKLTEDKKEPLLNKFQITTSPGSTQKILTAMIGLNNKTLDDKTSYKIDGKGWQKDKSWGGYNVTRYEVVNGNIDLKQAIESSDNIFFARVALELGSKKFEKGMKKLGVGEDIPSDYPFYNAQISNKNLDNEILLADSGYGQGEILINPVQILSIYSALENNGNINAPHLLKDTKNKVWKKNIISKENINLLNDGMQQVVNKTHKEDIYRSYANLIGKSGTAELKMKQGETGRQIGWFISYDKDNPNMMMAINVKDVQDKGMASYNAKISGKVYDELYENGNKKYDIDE
# Chain of PBP2a allosteric site (P07944 whole entry): as above
structure (smiles),measurement,setting,value
CCO/N=C(\C(=O)N[C@@H]1C(=O)N2C(C(=O)[O-])=C(Sc3nc(-c4cc[n+](C)cc4)cs3)CS[C@H]12)c1nsc(N)n1 [ceftaroline],sensitization on attenuation of PBP2a expression,[1],sensitized the strain
same,sensitization on attenuation of PBP1 expression,[2],sensitized the strain
N#Cc1ccc(/C=C/c2nc3ccccc3c(=O)n2-c2cccc(C(=O)O)c2)cc1 [compound 1],MIC,E. faecium,16 µg/mL
same,MIC,"S. aureus ATCC 29213; S. aureus ATCC 29213, quality control MSSA strain",2 µg/mL
same,activity against Gram-negative bacteria,[3],did not have activity
"N#Cc1ccc(/C=C/c2nc3ccccc3c(=O)n2-c2cccc(C(=O)O)c2)cc1 [compound 2, (E)-3-(3-carboxyphenyl)-2-(4-cyanostyryl)quinazolin-4(3H)-one]",Kd,PBP2a allosteric site,17.5 µM
same,MIC,S. aureus NRS100,16 µg/mL
same,IC50,HepG2 cells,63 ± 1 µg/mL
same,MIC,S. aureus ATCC 29213; [16],2 µg/mL
same,MIC,S. aureus VRS2,2 µg/mL
same,glutathione adduct formation,[4],did not form glutathione adducts
same,sensitization on attenuation of PBP2a expression,[1],sensitized the strain
same,maximum concentration,"[5]; mice, single 10 mg/kg oral (po) dose",1.29 µg/mL
same,time plasma levels sustained above MIC,"[5]; mouse, in vivo, iv, 10 mg/kg",2 h
same,clearance,"[5]; mouse, plasma, iv, 10 mg/kg",6.87 mL/min/kg
same,half-life,"[5]; mouse, plasma, iv, 10 mg/kg",> 20 h
same,half-life,"[5]; mouse, plasma, po, 10 mg/kg",> 20 h
same,alkylating agent,Alkylating agent test,not an alkylating agent
same,inhibition of in vitro translation,[6],did not show inhibition
same,IC50,PBP2a,356 µM
same,hemolysis at 50 μg/mL,[7],< 1%
same,remaining at 1 h,[8],100%
same,MIC,S. aureus NRS119,8 µg/mL
same,"inhibition of cell-wall biosynthesis (D-[2,3-3H]-alanine incorporation)","[9]; experiment with fosfomycin control, fosfomycin 16 μg/mL, 120 min",51 ± 12%
same,"inhibition of cell-wall biosynthesis (D-[2,3-3H]-alanine incorporation)",[9]; [17],61 ± 4%
same,MIC,S. aureus NRS120,8 µg/mL
same,half-life in mouse plasma,[10],141 h
same,MIC,S. aureus NRS123,2 µg/mL
same,MIC,S. aureus NRS128,4 µg/mL
same,MIC,[11],1 µg/mL
same,MIC,S. aureus VRS1,16 µg/mL
same,solubility,Water solubility,8000 µg/mL
same,"effect on transcription (RNA synthesis, [5,6-3H]-uridine incorporation)",[12],did not significantly affect
same,remaining at 1 h,[13],100%
same,"effect on replication (DNA synthesis, [methyl-3H]-thymidine incorporation)",[14],did not significantly affect
same,inhibition of in vitro transcription,T7 transcription,did not show inhibition
same,MIC,S. aureus NRS70,2 µg/mL
same,"effect on translation (protein synthesis, L-[4,5-3H]-leucine incorporation)",[15],did not significantly affect
same,sensitization on attenuation of PBP1 expression,[2],sensitized the strain
C[C@@H](O)[C@H]1C(=O)N2C(C(=O)O)=C(SCCN=CN)C[C@H]12 [imipenem],sensitization on attenuation of PBP2a expression,[1],sensitized the strain
same,sensitization on attenuation of PBP1 expression,[2],sensitized the strain
CC(=O)NC[C@H]1CN(c2ccc(N3CCOCC3)c(F)c2)C(=O)O1 [linezolid],MIC,S. aureus NRS100,2 µg/mL
same,MIC,S. aureus ATCC 29213; [16],4 µg/mL
same,MIC,S. aureus VRS2,2 µg/mL
same,MIC,S. aureus NRS119,32 µg/mL
same,MIC,S. aureus NRS120,32 µg/mL
same,MIC,S. aureus NRS123,2 µg/mL
same,MIC,S. aureus NRS128,1 µg/mL
same,MIC,[11],1 µg/mL
same,MIC,S. aureus VRS1,2 µg/mL
same,MIC,S. aureus NRS70,1 µg/mL
"C[C@@H](O)[C@H]1C(=O)N2C(C(=O)O)=C(S[C@@H]3CN[C@H](C(=O)N(C)C)C3)[C@H](C)[C@H]12 [meropenem, reference compound]","inhibition of cell-wall biosynthesis (D-[2,3-3H]-alanine incorporation)",[9]; [17],64 ± 2%
Cc1onc(-c2ccccc2)c1C(=O)N[C@@H]1C(=O)N2[C@@H]1SC(C)(C)[C@@H]2C(=O)O [oxacillin],MIC,S. aureus NRS100,512 µg/mL
same,MIC,S. aureus ATCC 29213; [16],0.25 µg/mL
same,MIC,S. aureus VRS2,256 µg/mL
same,MIC,S. aureus NRS119,512 µg/mL
same,MIC,S. aureus NRS120,512 µg/mL
same,MIC,S. aureus NRS123,32 µg/mL
same,MIC,S. aureus NRS128,0.5 µg/mL
same,MIC,[11],128 µg/mL
same,MIC,S. aureus VRS1,512 µg/mL
same,MIC,S. aureus NRS70,32 µg/mL
CN[C@H](CC(C)C)C(=O)N[C@H]1C(=O)N[C@@H](CC(N)=O)C(=O)N[C@H]2C(=O)N[C@H]3C(=O)N[C@H](C(=O)N[C@H](C(=O)O)c4cc(O)cc(O)c4-c4cc3ccc4O)[C@H](O)c3ccc(c(Cl)c3)Oc3cc2cc(c3O[C@@H]2O[C@H](CO)[C@@H](O)[C@H](O)[C@H]2O[C@H]2C[C@](C)(N)[C@H](O)[C@H](C)O2)Oc2ccc(cc2Cl)[C@H]1O [vancomycin],MIC,S. aureus NRS100,2 µg/mL
same,MIC,S. aureus ATCC 29213; [16],1 µg/mL
same,MIC,S. aureus VRS2,64 µg/mL
same,MIC,S. aureus NRS119,2 µg/mL
same,MIC,S. aureus NRS120,2 µg/mL
same,MIC,S. aureus NRS123,1 µg/mL
same,MIC,S. aureus NRS128,1 µg/mL
same,MIC,[11],16 µg/mL
same,MIC,S. aureus VRS1,512 µg/mL
same,MIC,S. aureus NRS70,1 µg/mL

# Source: paper PMC4607046 (Journal of the American Chemical Society, 2015)
